Calls of active or inactive are those of the source. No cut-off for these calls is given here.
What was measured:
[1] = tested on: PC-12; experiment: Neurorestorative activity against H2O2-induced oxidant injury in rat PC12 cells assessed as restorative rate at 20 uM measured after 48 hrs pretreated with 200 uM H2O2 for 1 hr by MTT assay; format: functional
In short: (§1)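 PC12 cells at 1×10^4/well in DMEM with 10% FBS and 5% horse serum for 24 h. Exposed to 200 μM H₂O₂ for 1 h, washed twice with PBS, then compound (10, 20 or 40 μM) in DMEM for 48 h. MTT 0.5 mg/ml final for 4 h, DMSO solubilization, A570. Restoration rate from absorbance relative to injured control; mean ± S.D. of six independent experiments.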

[2] = (§2) Cytotoxicity against human HEK293 cells as inhibition of cell viability at 80 uM after 24 hrs by MTT assay; format: cell-based; conditions: HEK293 cells, read-out: INH
[3] = tested on: PC-12; experiment: Neuroprotective activity against rat PC12 cells assessed as protection against corticosterone- induced lesion at 1.25 uM after 1 day by MTT assay; format: functional
In short: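 Low-differentiated PC12 cells at 1×10^4/well in DMEM with 5% heat-inactivated horse serum and 10% FBS for 24 h. Then 200 μM corticosterone plus compound at 1.25 μM for 1 day. MTT 0.5 mg/ml final for 4 h, formazan in DMSO, A570. Protection rate = (A_drug − A_corticosterone)/A_corticosterone ×100; mean ± S.D. of six independent experiments.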

[4] = tested on: PC-12; experiment: Neurorestorative activity against H2O2-induced oxidant injury in rat PC12 cells assessed as restorative rate at 10 uM measured after 48 hrs pretreated with 200 uM H2O2 for 1 hr by MTT assay; format: functional; in short: as §1
[5] = Cytotoxicity against human L02 cells as inhibition of cell viability at 80 uM after 24 hrs by MTT assay; format: cell-based; conditions: for cytotoxicity at 24 h, 80 µM: L02 cells, read-out: INH
[6] = tested on: PC-12; experiment: Neurorestorative activity against H2O2-induced oxidant injury in rat PC12 cells assessed as restorative rate at 40 uM measured after 48 hrs pretreated with 200 uM H2O2 for 1 hr by MTT assay; format: functional; in short: as §1
[7] = tested on: Mus musculus; experiment: Antidepressant-like activity in C57 mouse assessed as reduction in immobility time at 32 mg/kg, ip administered from day 2 to 15 measured on 2nd and 15th day 30 mins after drug challenge by forced swim test; format: functional; conditions: route intraperitoneal
In short: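 Male C57 mice (20–24 g), 10 per group. Day 1: 15 min pre-swim in a cylinder (20 cm diameter) with 15 cm water at 22–25 °C. Days 2–15: daily i.p. 32 mg/kg in 30% β-cyclodextrin. On days 2 and 15, a 6 min swim 30 min after dosing. Immobility (speed <20 mm/s) scored over the last 4 min from video. Mean ± S.D.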

[8] = tested on: Mus musculus; experiment: Toxicity in C57 mouse assessed as increase in spontaneous locomotor activity at 32 mg/kg, ip for 14 days by open field test; format: organism-based; design: dose 32 mg/kg, route intraperitoneal; conditions: in vivo, 336 h
In short: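 Male C57 mice (20–24 g), 10 per group, 12 h light/dark cycle, food and water ad libitum. Dosed i.p. at 32 mg/kg daily for 14 days, then total distance travelled measured in an open field arena.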

[9] = tested on: HEK293; experiment: as §2; format: cell-based; conditions: hek293, 24 h, 80 µM
[10] = tested on: PC-12; experiment: Neuroprotective activity against corticosterone- induced morphological change in rat PC12 cells assessed as decrease in cycloid shape at 1.25 uM after 24 hrs by inverted microscopic analysis; format: functional, cell-based
In short: (§3)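 PC12 cells seeded at 1×10^6 cells/mL and grown 1 d. Exposed to corticosterone 0.2 mM with or without drug at 1.25 μM for 24 h. Photographed by inverted microscope in three random fields per group. Cells with shrunk axons and cycloid shape counted as injured, normal neuron-like cells counted separately, using computer-assisted image analysis.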

[11] = tested on: PC-12; experiment: Neuroprotective activity against corticosterone- induced morphological change in rat PC12 cells assessed as decrease in shrunk axons at 1.25 uM after 24 hrs by inverted microscopic analysis; format: functional, cell-based; in short: as §3

| SMILES | Activity [1] | cytotoxicity at 24 h, 80 µM [2] [%] | Activity [3] | Activity [4] | cytotoxicity at 24 h, 80 µM [5] [%] | Activity [6] | inhibition in vivo at 32 mg/kg [7] [%] | Activity [8] [%] | Activity [9] | inhibition [10] | inhibition [11] | Activity ([5]; l02, 24 h, 80 µM) |
| --- | --- | --- | --- | --- | --- | --- | --- | --- | --- | --- | --- | --- |
| COc1ccc2cccc(CCNC(=O)C3CN(C(=O)c4ccccc4)C3)c2c1 | 6.6% | 11.9 | inactive | 2.9% | 3.8 | 4.6% | – | – | – | – | – | – |
| COc1ccc2cccc(CCNC(=O)C3CN(C(=O)c4cc([N+](=O)[O-])cc([N+](=O)[O-])c4)C3)c2c1 | 1.7% | 11.1 | inactive | inactive | 15.8 | inactive | – | – | – | – | – | – |
| COc1ccc2cccc(CCNC(=O)C3CN(S(=O)(=O)c4ccc(C)cc4)C3)c2c1 | inactive | 3.6 | inactive | inactive | 2.7 | inactive | – | – | – | – | – | – |
| COc1ccc2cccc(CCNC(=O)C3CN(C(=O)c4ccco4)C3)c2c1 | inactive | 26.4 | 38.8% | inactive | 3.2 | inactive | 36.2 | – | – | – | – | – |
| CNCCC(Oc1ccc(C(F)(F)F)cc1)c1ccccc1 (stereo unspecified) [FLUOXETINE] | inactive | – | 19.7% | 2.8% | – | inactive | 50.7 | 66.4 | – | – | – | – |
| COc1ccc2cccc(CCNC(=O)C3CN(C(=O)c4ccncc4Cl)C3)c2c1 | inactive | 17.3 | inactive | inactive | 4.8 | 2.1% | – | – | – | – | – | – |
| COc1ccc2cccc(CCNC(=O)C3CN(S(C)(=O)=O)C3)c2c1 | inactive | 8.5 | 1.4% | 0.9% | 4.4 | 3.7% | – | – | – | – | – | – |
| COc1ccc2cccc(CCNC(=O)C3CN(C(=O)c4ccc(C(F)(F)F)cc4)C3)c2c1 | inactive | 24.6 | 14.6% | inactive | 7.9 | inactive | – | – | – | – | – | – |
| COc1ccc2cccc(CCNC(=O)C3CN(C(=O)C(F)(F)F)C3)c2c1 | inactive | – | 43.5% | inactive | 2.6 | inactive | 58.4 | 88.5 | Non-toxic | Active | Active | – |
| COc1ccc2cccc(CCNC(=O)C3CN(C(=O)OCc4ccccc4)C3)c2c1 | 6.6% | 1 | inactive | 3.2% | 12.1 | 7.3% | – | – | – | – | – | – |
| COc1ccc2cccc(CCNC(=O)C3CN(C(=O)c4ccccn4)C3)c2c1 | inactive | 31.8 | inactive | 0.7% | 11.2 | inactive | – | – | – | – | – | – |
| CCC(=O)N1CC(C(=O)NCCc2cccc3ccc(OC)cc23)C1 | inactive | 11.2 | inactive | inactive | 2.9 | 7.5% | – | – | – | – | – | – |
| COc1ccc2cccc(CCNC(=O)C3CN(C(C)=O)C3)c2c1 | 0.6% | 6.2 | inactive | inactive | 2.3 | 1% | – | – | – | – | – | – |
| COc1cc(OC)cc(C(=O)N2CC(C(=O)NCCc3cccc4ccc(OC)cc34)C2)c1 | 2.1% | 13.1 | inactive | inactive | 13.1 | inactive | – | – | – | – | – | – |
| COc1ccc2cccc(CCNC(C)=O)c2c1 [AGOMELATINE] | 2.7% | – | 26.2% | inactive | – | inactive | 8.4 | 85.3 | – | – | – | – |
| COc1ccc(OC)c(C(=O)N2CC(C(=O)NCCc3cccc4ccc(OC)cc34)C2)c1 | inactive | 33.4 | 22.3% | inactive | 1.3 | inactive | – | – | – | – | – | – |
| COc1ccc2cccc(CCNC(=O)C3CN(C(=O)N(C)C)C3)c2c1 | 1.2% | 2.5 | inactive | inactive | – | 4.3% | – | – | – | – | – | Non-toxic |
| COc1ccc2cccc(CCNC(=O)C3CN(C(=O)c4ccc(C#N)cc4)C3)c2c1 | inactive | 17.5 | 25.8% | inactive | 1 | inactive | – | – | – | – | – | – |
| COc1ccc(C(=O)N2CC(C(=O)NCCc3cccc4ccc(OC)cc34)C2)cc1 | inactive | 8.9 | inactive | inactive | 7.8 | inactive | – | – | – | – | – | – |
| COc1ccc2cccc(CCNC(=O)C3CN(C(=O)c4ccc(Cl)cc4)C3)c2c1 | inactive | 11.8 | 39.2% | 0.3% | 5.9 | 4.7% | 49.1 | – | – | Active | Active | – |
| CC#C[C@]1(O)CC[C@H]2[C@@H]3CCC4=CC(=O)CCC4=C3[C@@H](c3ccc(N(C)C)cc3)C[C@@]21C [MIFEPRISTONE] | – | – | 31.1% | – | – | – | – | – | – | – | – | – |
| COc1ccc2cccc(CCNC(=O)C3CN(S(=O)(=O)N(C)C)C3)c2c1 | 2.1% | 4.6 | inactive | inactive | 7.4 | inactive | – | – | – | – | – | – |
| COc1ccc2cccc(CCNC(=O)C3CN(S(=O)(=O)c4ccc(Cl)cc4)C3)c2c1 | 4.5% | 21.5 | 25.3% | 4.6% | 33.6 | 6.8% | – | – | – | – | – | – |
